Laboratory results as given in ChEMBL document CHEMBL1828498, “Identification and characterization of a novel integrin-linked kinase inhibitor” (J Med Chem, 2011).
Active and inactive are the calls of the source. No cut-off for these calls is given here.

Experiments:
[1] = tested on: PC-3; experiment: Antiproliferative activity against human PC3 cells expressing constitutively active ILK assessed as cell viability by MTT assay; type: functional, cell-based
Procedure, shortened: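 Stable PC-3 clones expressing GFP-CA-ILK (or GFP), made by electroporation, G418 250 μg/mL for one week and GFP sorting. Treated 24 h in 5% FBS medium. Viability by MTT, 0.25 mg/mL, 1 h at 37°C, A570. n = 6, mean ± SD.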

[2] = tested on: PC-3; experiment: Induction of apoptosis in human PC3 cells assessed as early apoptotic cells at 4 uM by annexin V/PI staining (reference value: 5.6%); type: functional
[3] = tested on: SK-BR-3; experiment: Reduction in HER2 mRNA expression in human SKBR3 cells expressing constitutively active ILK after 24 hrs by RT-PCR analysis; type: functional, cell-based
Procedure, shortened: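 PC-3, PC-3/CA-ILK, SKBR3 and SKBR3/CA-ILK cells treated 24 h in 5% FBS medium; total RNA from 1 × 10^6 cells by Trizol, 1 μg reverse-transcribed, then PCR with gene-specific primers and β-actin reference.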

[4] = tested on: PC-3; experiment: Induction of apoptosis in human PC3 cells assessed as early apoptotic cells at 1 uM by annexin V/PI staining (reference value: 5.6%); type: functional
[5] = target: T1, Scaffold protein ILK (Homo sapiens) (UniProt Q13418); experiment: Inhibition of ILK in human PC3 cells assessed as decrease in phosphorylated ERK1/2 concentration by Western blot analysis; type: cell-based; conditions: PC-3
T1 sequence (whole entry): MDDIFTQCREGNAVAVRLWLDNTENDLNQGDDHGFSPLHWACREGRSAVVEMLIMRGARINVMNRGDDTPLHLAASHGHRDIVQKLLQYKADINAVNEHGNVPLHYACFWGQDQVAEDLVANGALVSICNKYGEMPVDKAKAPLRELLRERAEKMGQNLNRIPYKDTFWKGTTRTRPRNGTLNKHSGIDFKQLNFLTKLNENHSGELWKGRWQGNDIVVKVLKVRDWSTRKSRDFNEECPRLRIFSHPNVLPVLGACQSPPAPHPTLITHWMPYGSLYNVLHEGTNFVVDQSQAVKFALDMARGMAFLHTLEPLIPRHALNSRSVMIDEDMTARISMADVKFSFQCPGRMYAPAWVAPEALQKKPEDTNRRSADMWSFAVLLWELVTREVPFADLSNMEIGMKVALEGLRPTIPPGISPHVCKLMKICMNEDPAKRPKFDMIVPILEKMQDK
Procedure, shortened: (§1)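 PC-3 cells exposed to graded concentrations for 24 h in 5% FBS medium. Immunoblotting for phospho-Tyr397-FAK, ERK1/2, p38 and JNK. Lysis in 1% SDS buffer, primary antibody 1:1000 at 4°C for 2 h, ECL. Three independent experiments.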

[6] = target: Focal adhesion kinase 1 (Homo sapiens) (UniProt Q05397); experiment: Inhibition of FAK in human PC3 cells assessed as decrease in auto-phosphorylation at Tyr-397 by Western blot analysis; type: cell-based; conditions: PC-3; procedure, shortened: as §1
[7] = target: Ribosomal protein S6 kinase alpha-1 (Homo sapiens) (UniProt Q15418); experiment: Inhibition of Rsk1 at 5 uM assessed as remaining activity
Chain of Ribosomal protein S6 kinase alpha-1 (Homo sapiens) (Q15418 whole entry): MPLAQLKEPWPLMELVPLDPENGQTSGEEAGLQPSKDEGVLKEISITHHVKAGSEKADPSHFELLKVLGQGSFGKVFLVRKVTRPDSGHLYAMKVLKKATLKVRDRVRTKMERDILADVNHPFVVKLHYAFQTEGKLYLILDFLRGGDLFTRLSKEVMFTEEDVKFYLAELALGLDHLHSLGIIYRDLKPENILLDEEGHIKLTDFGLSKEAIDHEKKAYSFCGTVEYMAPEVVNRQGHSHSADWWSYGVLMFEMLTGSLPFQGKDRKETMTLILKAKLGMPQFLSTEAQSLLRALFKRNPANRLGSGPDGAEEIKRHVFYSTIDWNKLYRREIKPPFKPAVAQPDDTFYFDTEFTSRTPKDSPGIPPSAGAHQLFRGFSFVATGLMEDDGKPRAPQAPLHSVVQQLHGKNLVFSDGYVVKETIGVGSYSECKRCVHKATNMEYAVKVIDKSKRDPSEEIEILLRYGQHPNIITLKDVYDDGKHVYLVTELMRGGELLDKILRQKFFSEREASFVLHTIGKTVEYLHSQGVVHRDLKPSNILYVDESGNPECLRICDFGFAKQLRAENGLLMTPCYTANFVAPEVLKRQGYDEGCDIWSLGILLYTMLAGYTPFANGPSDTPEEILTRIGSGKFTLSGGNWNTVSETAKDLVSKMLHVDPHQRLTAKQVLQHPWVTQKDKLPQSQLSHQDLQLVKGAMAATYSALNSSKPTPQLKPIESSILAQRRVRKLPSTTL

Chain of Focal adhesion kinase 1 (Homo sapiens) (Q05397 2-1052 limits assumed): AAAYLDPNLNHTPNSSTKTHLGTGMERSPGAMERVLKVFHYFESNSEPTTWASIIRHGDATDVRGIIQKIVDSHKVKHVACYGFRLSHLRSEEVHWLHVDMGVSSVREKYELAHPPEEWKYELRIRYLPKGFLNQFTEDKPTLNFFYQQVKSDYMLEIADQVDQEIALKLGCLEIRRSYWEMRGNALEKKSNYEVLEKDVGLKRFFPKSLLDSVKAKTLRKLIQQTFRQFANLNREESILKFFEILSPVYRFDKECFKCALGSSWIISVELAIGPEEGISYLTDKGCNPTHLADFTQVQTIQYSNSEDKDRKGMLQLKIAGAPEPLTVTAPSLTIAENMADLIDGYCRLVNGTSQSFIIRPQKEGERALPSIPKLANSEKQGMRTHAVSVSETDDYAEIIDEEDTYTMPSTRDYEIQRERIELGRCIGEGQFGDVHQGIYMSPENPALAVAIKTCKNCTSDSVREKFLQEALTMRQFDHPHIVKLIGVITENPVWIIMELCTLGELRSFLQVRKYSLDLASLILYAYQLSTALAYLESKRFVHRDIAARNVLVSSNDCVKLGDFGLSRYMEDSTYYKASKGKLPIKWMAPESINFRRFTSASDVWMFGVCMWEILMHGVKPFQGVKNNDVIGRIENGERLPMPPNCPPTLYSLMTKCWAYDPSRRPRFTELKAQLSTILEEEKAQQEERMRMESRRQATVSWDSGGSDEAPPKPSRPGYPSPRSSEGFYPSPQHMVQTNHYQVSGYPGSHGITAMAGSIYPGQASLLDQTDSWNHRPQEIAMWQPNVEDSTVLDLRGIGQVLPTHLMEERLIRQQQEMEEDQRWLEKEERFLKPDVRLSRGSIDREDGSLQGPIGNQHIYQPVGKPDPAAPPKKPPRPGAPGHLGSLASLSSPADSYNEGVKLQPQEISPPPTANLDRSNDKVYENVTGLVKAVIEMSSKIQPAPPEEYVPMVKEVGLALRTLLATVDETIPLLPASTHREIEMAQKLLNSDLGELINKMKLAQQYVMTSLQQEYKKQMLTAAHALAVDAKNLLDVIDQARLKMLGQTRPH

inhibition [5]: Dose-dependent effect | inhibition [6]: inactive | Activity [7]: 65%
SMILES: CNC(=O)CCc1cc(-c2ccc(-c3ccc(C(F)(F)F)cc3)cc2)n(-c2ccc(N3CCNCC3)cc2)n1
inhibition [1]: inactive | Activity [2]: 25.2% | Activity [3]: inactive | Activity [4]: 6.3%
